Calpain2 inh – inhibitors of pig calpain II, primary screen, biochemical, fluorogenic peptide substrate, 1536-well; purified calpain II, 30 min; inhibition, % at 16 µM; AID 1236, 2008; 0.37% of 220,000 active;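 active = inhibition above about 50%, limit read from the data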
NPY2 pot ag – NPY-Y2 potentiators or agonists, primary screen, cell-based | 0.45% of 220,000 active | activation, % at 3.6 µM | cells expressing NPY-Y2, potentiator/agonist read-out | Neuropeptide Y receptor type 2 (Homo sapiens), P49146; in the data active = activation above about 27%;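 note: cells stimulated with NPY near EC25 plus isoproterenol at EC100; 0% = vehicle plus submaximal agonist and 100% = vehicle plus saturating agonist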
TbHK1 inh – Trypanosoma brucei hexokinase 1 inhibitors, primary screen, biochemical, G6PDH-coupled NADH absorbance, MLSCN library. hexokinase 1 [Trypanosoma brucei]. 0.11% of 220,000 active. recombinant TbHK1, G6PDH-coupled NADH A340. AID 1430, 2008. inhibition, % at 10 µM;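 active = inhibition of 50% or more in the single-dose primary screen; inactive = inhibition below 50%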
NPY Y1 blocker – NPY-Y1 receptor antagonists, primary screen, cell-based. inhibition, % at 3.6 µM. Neuropeptide Y receptor type 1 (Homo sapiens), P25929. HEK293-CNG Y1 cells, membrane potential fluorescence; NPY at EC95, then isoproterenol. 1% of 200,000 active;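 active = inhibition above the campaign mean inhibition of all tested compounds plus 3 SD, cut at about 20% in these data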;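 note: 0% = DMSO wells given NPY plus isoproterenol and 100% = isoproterenol alone without NPY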
Target sequence (P25929 whole entry, looked up): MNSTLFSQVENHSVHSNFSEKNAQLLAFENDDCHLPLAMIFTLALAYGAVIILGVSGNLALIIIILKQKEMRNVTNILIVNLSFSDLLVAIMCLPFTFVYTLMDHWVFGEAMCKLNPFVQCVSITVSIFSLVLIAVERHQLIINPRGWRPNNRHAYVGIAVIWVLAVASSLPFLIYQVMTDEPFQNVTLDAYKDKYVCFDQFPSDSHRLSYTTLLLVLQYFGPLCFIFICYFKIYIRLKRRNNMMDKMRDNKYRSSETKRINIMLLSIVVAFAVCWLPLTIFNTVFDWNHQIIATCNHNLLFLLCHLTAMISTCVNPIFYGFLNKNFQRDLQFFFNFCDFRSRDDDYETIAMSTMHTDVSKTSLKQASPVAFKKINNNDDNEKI
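Assay system: HEK293 Y1/CNG channel cell line; Doses: single compound dose of 3.6 µM, 0.4% DMSO; Timing: dye 3 h, compound 60 min room temperature, stimulation 45 min; Technique: Membrane-potential fluorescent dye readout; Measure: % inhibition of NPY effect.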
NPY-Y2 antag – NPY-Y2 receptor antagonists, primary screen, cell-based; Neuropeptide Y receptor type 2 (Homo sapiens), P49146; NPY-Y2 expressing cells, antagonist mode; inhibition, % at 2.7 µM; 0.99% of 140,000 active; in the data active = inhibition above about 17%;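 note: 0% = vehicle with agonist challenge and 100% = reference antagonist with challenge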
NPY-Y1 PAM-ag – NPY-Y1 receptor potentiators or agonists, primary screen, cell-based; NPY-Y1 expressing cells, potentiator/agonist activation; activation, % at 3.6 µM; 0.37% of 220,000 active; in the data active = activation above about 33%, passing the limit was not always enough;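 note: cells stimulated with NPY at EC10 then isoproterenol at EC100; 0% = low agonist plus stimulus and 100% = saturating agonist plus stimulus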
NPY-Y1 confirm – NPY-Y1 potentiators or agonists, confirmation, cell-based; cell-based NPY-Y1 potentiator/agonist assay; AID 1546, 2009; activation, % at 3.6 µM; shares compounds with NPY-Y1 PAM-ag; 20% of 280 active; in the data active = activation above about 45%;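 note: cells challenged with NPY at its EC10 plus isoproterenol stimulus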
NPY-Y2 counter – NPY-Y2 potentiators or agonists, counter-screen for NPY-Y1 potentiator project, cell-based, fluorescence; AID 1649, 2009; 20% of 280 active; shares compounds with NPY-Y1 PAM-ag; HEK293-CNG cells, membrane-potential fluorescence (FLIPR), 1536-well; activation, % at 3.6 µM; in the data active = activation above about 33%
NPY-Y1 ag – NPY-Y1 direct agonists without NPY, confirmation, counter-screen for NPY-Y1 potentiator project, cell-based, fluorescence; 50% of 280 active; shares compounds with NPY-Y1 PAM-ag; activation, % at 3.6 µM; HEK293 Y1-CNGC, membrane potential fluorescence, agonist mode;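 active = percent activation above the mean of DMSO-only control wells plus 3 SD of those wells, cut at about 18% in these data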;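 note: cells challenged with isoproterenol plus Ro 20-1724 with no NPY in test wells; Y1 agonism lowers isoproterenol-driven cAMP and reduces probe fluorescence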
NPY-Y2 agonist – NPY-Y2 direct agonists without NPY, counter-screen for NPY-Y1 potentiator project, cell-based, fluorescence. HEK293 Y2-CNGC, membrane potential fluorescence, agonist mode. 67% of 280 active. activation, % at 3.6 µM. shares compounds with NPY-Y1 PAM-ag;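 active = activation above the solvent-only control wells' mean plus 3 SD, cut at about 11% in these data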;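 note: 0% = DMSO with isoproterenol and 100% = 40 nM NPY maximal response; agonism lowers cAMP so well fluorescence drops in active wells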
CNGC counter – CNGC cAMP sensor activity inhibitors, counter-screen for NPY-Y1 potentiator/agonist project, cell-based, HEK293-CNG parental, membrane potential fluorescence, Y1 set. shares compounds with NPY-Y1 PAM-ag. isoproterenol cAMP. inhibition, % at 3.6 µM. 42% of 280 active. AID 1704, 2009;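 active = inhibition above the mean of stimulated solvent-only control wells plus 3 SD, cut at about 22% in these data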;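 note: 0% = isoproterenol-stimulated DMSO wells and 100% = unstimulated DMSO wells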
* = called active by the depositor; . = no result given. Only some compounds are listed: those with a hit (about 2.3% of all), similar ones and a draw of the others.

SMILES	Calpain2 inh	NPY2 pot ag	TbHK1 inh	NPY Y1 blocker	NPY-Y2 antag	NPY-Y1 PAM-ag	NPY-Y1 confirm	NPY-Y2 counter	NPY-Y1 ag	NPY-Y2 agonist	CNGC counter
CC(C)CN(Cc1cc(=O)oc2cc3c(cc12)CCCC3)CC(C)C	28	-2	2	.	.	3	.	.	.	.	.
Fc1cc(NC(=S)NCc2ccc(CNC(=S)Nc3ccc(Cl)c(F)c3)cc2)ccc1Cl	-27	44	-13	.	.	52*	71*	51*	55*	57*	55*
COc1ccc(N/N=C(\C#N)C(=N)SCc2ccccc2)cc1	15	25	-3	-4	.	37*	18	6	17	23*	15
COc1ccc(C(=O)N/C(=C/c2ccco2)C(=O)NC2CCS(=O)(=O)C2)cc1 (configuration not stated)	-21	7	-19	-4	.	-3	.	.	.	.	.
COC(=O)COc1ccc(/C=C2/NC(=O)N(CC(=O)OC)C2=O)cc1	-8	9	-68	-2	.	49*	118*	90*	103*	89*	96*
COc1ccc(NS(=O)(=O)c2cc(NC(=O)c3cnccn3)ccc2OC)cc1Br	-9	-3	-7	2	.	3	.	.	.	.	.
CCOC(=O)C(Cc1ccccc1)C(=O)Nc1ccc(N(CC)CC)cc1 (configuration not stated)	21	8	3	0	2	46*	50*	23	31*	19*	14
CCOC(=O)C1CCN(C2=C(NS(=O)(=O)c3ccc(Cl)cc3)C(=O)c3ccccc3C2=O)CC1	-18	35	-4	.	.	55*	72*	57*	70*	65*	57*
Fc1cccc2sc(Nc3nc4ccccc4s3)nc12	-38	5	38	-2	1	-34	.	.	.	.	.
CCN(CC)C(=O)COc1ccc(/C(C)=N/Nc2ncc(Cl)cc2Cl)cc1	14	13	-37	.	.	-10	.	.	.	.	.
Oc1ccccc1Cn1c(-c2ccccc2O)nc2ccccc21	-22	31	0	-12	-7	39*	32	25	27*	26*	20
O=C(Nc1cccnc1)c1ccc(COc2cc(Cl)ccc2Cl)o1	8	6	2	-10	2	54*	18	8	14	16*	18
COc1ccc(-c2nc(CN3CCCC(C(=O)NC4CCCC4)C3)c(C)o2)cc1 (configuration not stated)	1	-12	5	0	2	59*	-5	-1	-3	8	-1
O=C(Cn1c(=O)sc2ccccc21)OC(CCl)CCl	3	24	2	-9	0	44*	78*	49*	62*	49*	75*
CC1(c2ccc3ccccc3c2)NC(=O)N(CC(=O)Nc2cccc(S(=O)(=O)N3CCOCC3)c2)C1=O (configuration not stated)	-18	5	-8	1	0	10	.	.	.	.	.
CCN(CC)S(=O)(=O)c1ccc2[nH]cc(C(=O)NCCN3CCCCC3C)c(=O)c2c1 (configuration not stated)	-26	-2	-6	6	-3	-1	.	.	.	.	.
CCOc1cc(NC(=S)NCCCN2CCOCC2)c(OCC)cc1NC(=O)C1CCCCC1	7	4	-1	0	.	-6	.	.	.	.	.
